# This is a sample that favours compounds with a hit; in the whole collection about 3.8% have one here.
# V-ATPase pHluor – regulators of yeast V-ATPase proton transport. S. cerevisiae, pHLuorin cytosolic pH fluorescence. response, % at 10 µM. hit rate 0.37% among 350,000; in the data active = response mostly above about 7.3%, no sharp cut-off; inactive = mostly below about 5.4%; note: actives read high
# T cell modulator – T cell immune modulators affecting CD8 T cell-vesicle binding; 2C CD8+ T cell-vesicle binding, flow cytometry; active compounds read low; response (vesicle binding), % at 7 µM; hit rate 0.068% among 330,000; AID 2052;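 active = response, share of CD8 T cells binding vesicles, and their 90th percentile fluorescence all below set limits, cut at about 80% in these data, passing the limit was not always enough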;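 note: values below 100% mean blocked vesicle binding to the CD8+ T cells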
#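 System: murine 2C transgenic CD8+ T lymphocytes; also added: QL9-loaded Drosophila micro-vesicles; times: binding 1.5 h at 37 °C; measured by: flow cytometry, PE anti-B7-1 (FL2) versus Alexa647 anti-CD8 (FL8), PFA-fixed; control set: Peptide-free naked vesicles (low) and QL9 vesicles with 0.7% DMSO vehicle (high)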
# rCAG binder – molecules binding r(CAG) RNA repeats; r(CAG) RNA repeat, TO-PRO-1 dye displacement fluorescence; inhibition, % at 3 µM; hit rate 1.3% among 370,000;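 active = inhibition above the plate cutoff, the mean of all test compounds on that plate plus 3 SD, cut at about 35% in these data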;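 note: 0% = DMSO alone and 100% = 100 µM mitoxantrone as full dye displacement; higher means more dye released from RNA so lower well fluorescence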
# B2AR ag – human beta-2 adrenergic receptor agonism by FAP. Am2.2-beta2AR cells, FAP receptor internalization, flow cytometry. response, % (concentration not given with the values). P07550. hit rate 0.43% among 340,000;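 active = response above a set limit, near 3 SD of response in nonfluorescent compounds, cut at about 42% in these data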
# Target sequence (P07550 whole entry, looked up): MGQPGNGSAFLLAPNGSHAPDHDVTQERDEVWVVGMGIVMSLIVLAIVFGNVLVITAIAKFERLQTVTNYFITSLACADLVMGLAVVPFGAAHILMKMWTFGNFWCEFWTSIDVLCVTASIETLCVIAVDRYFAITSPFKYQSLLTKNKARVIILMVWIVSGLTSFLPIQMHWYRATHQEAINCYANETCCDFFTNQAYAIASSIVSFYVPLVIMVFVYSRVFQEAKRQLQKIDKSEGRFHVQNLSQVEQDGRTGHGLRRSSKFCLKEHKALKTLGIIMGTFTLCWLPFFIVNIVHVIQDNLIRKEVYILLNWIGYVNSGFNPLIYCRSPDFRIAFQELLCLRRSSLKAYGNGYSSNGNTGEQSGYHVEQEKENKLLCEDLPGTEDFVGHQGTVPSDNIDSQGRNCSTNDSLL
# MPTP block – blocks calcium-induced mitochondrial swelling; isolated mouse mitochondria, Ca2+ swelling absorbance, 30 min; inhibition, % at 10 µM; hit rate 1.4% among 360,000;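 active = inhibition of 50% or more, scaled per plate between neutral and stimulator controls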;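 note: 0% = DMSO wells given calcium and 100% = 1 mM EGTA wells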
# Granule exo inh – lytic granule exocytosis inhibition; inhibition, % at 10 µM; TALL-104 LAMP-1 surface exposure, flow cytometry; cells stimulated with thapsigargin and PMA; AID 651702; hit rate 0.66% among 360,000;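 active = inhibition above about 55%, limit read from the data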
# VATPase regulator – modulates yeast V-ATPase proton transport. shares compounds with V-ATPase pHluor. S. cerevisiae pHLuorin cytosolic pH. response, % at 10 µM. hit rate 2% among 980. AID 602197; in the data active = response above about 24%;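 note: plate controls were vehicle wells for no effect and positive control wells for full effect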
# Numbers without * were called inactive; i = inactive; · = no result given.
SMILES,V-ATPase pHluor,T cell modulator,rCAG binder,B2AR ag,MPTP block,Granule exo inh,VATPase regulator
S=c1[nH]nc(-c2cc(-c3ccccc3)n[nH]2)n1/N=C/C=C/c1ccccc1,0.3,467.3,24.9,5.1,2.1,-7.5,·
CC1CCN(c2nc(-c3ccc(F)cc3)cc(C(F)(F)F)n2)CC1,8.6*,149.0,6.3,3.1,3.9,-3.2,2.1
COC(=O)[C@H](C(C)C)N(CCc1cn(CC2CCCCC2)nn1)S(=O)(=O)c1ccccc1Br,·,·,5.7,·,·,·,·
O=[N+]([O-])c1ccc(C2CNC(c3ccccc3)O2)cc1 (stereo not drawn),7.1*,386.7,-11.5,1.9,-1.3,2.8,4.4
O=C(CN(CC1CCCO1)C(=O)CNS(=O)(=O)c1ccc(Cl)cc1)NCCc1ccccc1 (stereo not drawn),23.4*,314.5,-1.6,-6.8,-0.7,-1.2,0.2
CC(=O)c1ccc(-c2ccccc2C2=CC(=O)CC(C)(C)C2=O)cc1,·,·,3.2,·,·,·,·
O=C(N/N=C/c1cccc([N+](=O)[O-])c1)c1ccc(CN2CCOCC2)cc1,13.8*,363.9,-0.4,-13.8,-1.5,-1.0,-5.9
COc1cccc(N2CCN(c3ncnc4c3[nH]c3ccccc34)CC2C)c1 (stereo not drawn),·,163.3,3.0,·,·,·,·
CCCCn1c(=O)c(C(=O)OCC)c(O)c2ccccc21,9.8*,439.8,2.8,3.8,-0.4,-2.0,2.9
Cc1ccc(S(=O)(=O)N2CCN(C(=O)COC(=O)CCOc3ccccc3C)CC2)cc1,11.8*,402.6,-6.3,5.5,0.3,-1.3,2.5
CC(=O)c1ccc(NC(=S)NN2C(C)CCCC2C)cc1 (stereo not drawn),-0.6,262.4,-2.7,8.1,4.3,2.4,·
Cc1cccc2nc(-c3cccnc3)c(NCCC(C)C)n12,11.8*,363.9,-4.0,5.8,3.4,4.7,-0.6
COCCCn1c(C(=O)NCCN2CCOCC2)cc2c(=O)n3cccc(C)c3nc21,8.2*,330.2,-6.8,0.9,-1.0,20.1,7.0
CC(C)[C@H]1Cn2nnc(-c3ccccc3)c2Cn2c3ccccc3c(=O)n21,·,·,3.3,·,·,·,·
CC(C)C1C(C#N)=C(N)Oc2n[nH]c(-c3ccccc3)c21 (stereo not drawn),-3.2,163.1,1.4,-2.3,-0.8,12.5,·
Cc1ccc(/C=N/NC(=O)Nc2ccccc2)o1,37.8*,260.6,0.0,1.2,-0.7,0.0,1.3
O=C(CCN1C(=O)/C(=C\c2cccs2)SC1=S)Nc1ccccn1,6.2*,308.7,9.7,-3.2,0.2,2.0,-2.9
C=CCN1C(=O)S/C(=C/c2ccsc2)C1=O,-1.7,351.3,-0.7,-6.5,1.0,-1.0,·
O=c1c2c(-c3ccccc3)csc2ncn1/N=C/c1cccc([N+](=O)[O-])c1O,81.8*,428.5,5.3,11.4,3.5,0.8,3.8
CCCCNC(=O)C[C@H]1C[C@@]2(C(=O)OC)C(=C[C@H](C(C)(C)C)O[C@@H]2C)N(CCc2ccc(OC)c(OC)c2)C1=O,·,·,10.7,·,·,·,·
Cc1ccc(CNC(=O)OC(C)(C)C)c(/C=C/S(=O)(=O)NCCc2ccccc2)c1,·,·,2.4,·,·,·,·
COc1cc(CNn2cn[nH]c2=S)ccc1OCC(=O)NC(C)(C)C,8.9*,173.5,-3.5,-0.2,0.1,0.4,-2.6
Cc1nc2ccc(S(=O)(=O)NCC(=O)NCc3ccccc3Cl)cc2s1,·,·,2.3,·,·,·,·
COC(=O)[C@]12C[C@H](CC(=O)NCc3ccc(C)o3)C(=O)N(CCC3=CCCCC3)C1=C[C@H](C(C)C)O[C@@H]2C1CC1,·,·,5.9,·,·,·,·
COc1ccc([N+](=O)[O-])cc1N(CC(=O)N1CCN(Cc2ccccc2)CC1)S(C)(=O)=O,8.8*,161.3,-2.5,-0.6,1.1,2.7,0.3
SMILES,V-ATPase pHluor,T cell modulator,rCAG binder,B2AR ag,MPTP block,Granule exo inh,VATPase regulator
Cc1ccc(S(=O)(=O)NC(=O)NCCCCNC(=O)NS(=O)(=O)c2ccc(C)cc2)cc1,17.6*,239.2,0.4,-1.3,-0.8,-0.6,1.1
CCN1CCN(C(=O)c2cc(S(=O)(=O)Nc3ccc(S(C)(=O)=O)cc3)ccc2Cl)CC1,10.2*,381.0,4.3,0.5,0.7,45.8,1.2
CCCNC(=S)N1CCN(C)CC1,8.2*,372.7,-1.4,0.8,0.4,-6.1,-4.8
CCOC(=O)c1c(NC(=O)COC(=O)CCNS(=O)(=O)c2ccccc2)sc(C(=O)NC)c1C,9.8*,·,1.0,3.2,-0.6,-6.3,0.9
CCOC(=O)C1CCN(C(=O)CN(c2cccc(C(F)(F)F)c2)S(C)(=O)=O)CC1,12.3*,212.9,-4.8,3.3,0.3,-2.0,1.2
CC1=NN(c2nc(N)nc(/C(C#N)=C/c3ccc([N+](=O)[O-])o3)n2)C(C)(C)C1,47.6*,·,7.2,-714.5,4.4,83.1*,0.0
CCNC(=O)N(C)[C@H]1C[C@H]2c3[nH]c4cccc(-c5ccc6c(c5)OCO6)c4c3CCN2C[C@H]1[C@H](C)O,·,·,9.1,·,·,·,·
COc1ccc(S(=O)(=O)NCC2CCCO2)cc1NC(=O)c1ccccc1 (stereo not drawn),7.5*,679.5,-2.2,0.6,-0.8,10.4,-1.2
O=C(Nc1nnc(-c2ccccc2Cl)o1)c1ccco1,11.3*,550.4,2.3,-2.6,-1.8,-3.3,0.6
CC(C)CN1C(=O)C[C@@]2(C(=O)N(C)c3ccc(NC(=O)c4cc(F)ccc4F)cc32)C1c1ccccc1 (stereo partly drawn),·,·,-3.0,·,·,·,·
CCOC(=O)[C@]12CCCCC/C=C\1N(CCc1ccc(Cl)cc1)C(=O)[C@H]2CC(=O)NCc1cccc2ccccc12,·,·,7.2,·,·,·,·
CC(C)C[C@H](NC(=O)OC(C)(C)C)C(=O)N[C@@H](CO)[C@H](O)[C@@H]1C[C@@H]1C(=O)NC1CCCCC1,25.8*,398.5,-4.6,1.9,0.0,-0.8,1.6
O=C(N/N=C/c1cc(Cl)cc([N+](=O)[O-])c1O)C1CC1,-0.9,324.1,6.0,3.2,-0.4,-6.4,·
COC(=O)[C@]12C[C@H](CC(=O)N3CCC(c4ccccc4)CC3)C(=O)N(CCc3ccc(OC)c(OC)c3)C1=C[C@H](C(C)C)O[C@@H]2C1CC1,·,·,6.1,·,·,·,·
Cc1cccc(C)c1NC(=O)CNC(=O)c1ccccc1,-3.5,471.9,2.1,8.2,0.6,-2.9,·
Cc1ccc(N2C(=O)CC(Sc3nccc(C)n3)C2=O)cc1 (stereo not drawn),0.2,307.2,-1.0,-3.6,-1.1,15.0,·
S=C(Nc1ccc(I)cc1)OC1CCC12CCC(c1ccccc1)CC2 (stereo not drawn),·,·,17.0,·,·,·,·
COC(=O)c1ccc(NC(=O)c2snnc2-c2ccccc2)cc1,8.2*,251.6,-1.8,-1.5,0.2,-3.0,2.1
CCCCCN1CCCCC(NC(=O)c2ccc3ccccc3c2)C1=O (stereo not drawn),·,·,-2.7,·,·,·,·
COc1ccc(F)cc1-c1cc(C(C)=O)c2n(c1=O)CCC2,·,·,2.6,·,·,·,·

# Screening data as filed in PubChem BioAssay.
